Compound activity (PubChem)
INS-1E GSIS act: GLuc luminescence reporter in INS-1E cells, primary screen for activators of glucose-dependent secretion of insulin; INS-1E GLuc reporter insulin secretion, 2-3 h; activation, % at 16.6 µM; 370,000 compounds, 0.61% hits;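 active means lowest replicate activation of at least 40%, so every replicate reaches that level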;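 further: 0% = median of neutral control wells and 100% = median of IBMX positive control wells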
RAD54 inh: inhibitors of human RAD54 branch migration. Q92698. RAD54 Holliday junction branch migration, FAM/BHQ fluorescence. inhibition, % at 10.4 µM. 360,000 compounds, 0.14% hits;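 active means mean normalized replicate activity at least 40 and at least half of replicates scoring 40 or more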;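 further: 0% = median of neutral control wells and 100% = median of positive control wells; inhibitors cause a drop in the FAM fluorescence signal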
S100A4 inh HTS: inhibitors of human S100A4 binding to myosin IIA peptide; AID 652163; S100A4/TAMRA-MyoIIA peptide fluorescence polarization; inhibition, % at 10.7 µM; 360,000 compounds, 0.14% hits;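 active means mean inhibition of at least 70% across replicates, with every replicate also reaching that level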
Target sequence (P26447 whole entry, looked up): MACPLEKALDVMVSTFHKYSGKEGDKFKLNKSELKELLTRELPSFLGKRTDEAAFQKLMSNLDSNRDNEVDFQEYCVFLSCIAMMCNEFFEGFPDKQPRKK
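Test system – S100A4 monomer (human) · Compound – single-point compound testing · Schedule – 5 min incubation before reading · Probe or stimulus – TAMRA-labelled myosin IIA heavy-chain peptide probe, 5 nM · Benchmarks – neutral control DMSO, positive control TFP · Medium – Calcium-containing HEPES buffer, pH 7.2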
RAD52 anneal inh: blocks human RAD52 DNA annealing; 360,000 compounds, 0.46% hits; inhibition, % at 18.7 µM; P43351; recombinant RAD52 DNA annealing, FRET fluorescence;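 active means every replicate showing at least 50% inhibition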
AF4-AF9 inh: MLL-AF4/AF9 protein interaction inhibition; AlphaScreen, biotin-AF4 peptide binding to FLAG-AF9; 350,000 compounds, 0.47% hits; inhibition, % at 10 µM; AID 651704; P42568;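 active means every replicate reaching a set inhibition limit, whatever the replicate mean, cut at about 25% in these data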;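 further: 0% = plate neutral control median and 100% = total signal loss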
Target sequence (P42568 whole entry, looked up): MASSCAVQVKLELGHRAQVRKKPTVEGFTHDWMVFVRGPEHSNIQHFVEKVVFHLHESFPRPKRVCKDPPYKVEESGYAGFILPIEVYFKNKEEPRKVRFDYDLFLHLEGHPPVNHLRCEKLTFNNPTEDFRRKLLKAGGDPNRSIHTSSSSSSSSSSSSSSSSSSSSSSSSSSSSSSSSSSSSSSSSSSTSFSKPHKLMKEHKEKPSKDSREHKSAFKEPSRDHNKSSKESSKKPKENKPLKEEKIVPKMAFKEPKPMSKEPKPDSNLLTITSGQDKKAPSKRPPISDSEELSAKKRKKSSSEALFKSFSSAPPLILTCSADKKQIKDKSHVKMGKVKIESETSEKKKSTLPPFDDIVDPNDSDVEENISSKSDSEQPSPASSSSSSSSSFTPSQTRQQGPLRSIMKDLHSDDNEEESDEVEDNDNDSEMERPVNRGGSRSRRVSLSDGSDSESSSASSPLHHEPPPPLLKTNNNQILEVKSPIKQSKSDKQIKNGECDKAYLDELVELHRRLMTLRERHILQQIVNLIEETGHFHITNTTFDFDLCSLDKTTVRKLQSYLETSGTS
Numbers without * were called inactive; i = inactive; nt = no result shown; ! = not confirmed by another sample. In the library only some 1.3% were active in any assay of this set; here they are far more common.

SMILES | INS-1E GSIS act | RAD54 inh | S100A4 inh HTS | RAD52 anneal inh | AF4-AF9 inh
CCOC(=O)c1sc(NC(C)=O)nc1-c1ccccc1 | 43* | 4 | nt | nt | nt
N#CCc1nn(-c2ccccc2)c2ncnc(N)c12 | 71* | nt | 2 | -1 | -2
COc1cc(C2N(C)CCC3(OCCO3)C2(C)C)cc(OC)c1OC (centres undefined) | 48* | -4 | nt | nt | nt
C=CCNC(=S)N/N=C/c1ccc(-c2ccc(Cl)cc2Cl)o1 | 56 | -8 | -1 | -15 | nt
Cc1ccc(NC(=O)c2ccc(COc3ccc4c(c3)CCC4)cc2)c(C)c1 | 111* | nt | nt | nt | nt
COc1cc(C(=O)C(=O)c2ccc(O)c(OC)c2)ccc1O | 43* | -5 | -2 | -11 | 1
C[C@@H](CO)NC(=O)[C@H]1O[C@@H](n2cnc3c(N)ncnc32)[C@H](O)[C@@H]1O | nt | -6 | nt | nt | nt
COc1ccc(CCNC(=O)CSc2n[nH]c(N)n2)cc1OC | 86* | 1 | -11 | -6 | 4
COc1ccc(C(=O)OCC(=O)c2c(N)n(C)c(=O)n(C)c2=O)c(OC)c1OC | 45* | 2 | 7 | -9 | 2
Cc1ccccc1S(=O)(=O)N1CC(=O)N2[C@@H](CO)[C@H](c3ccc(C#CCC4CCCC4)cc3)[C@@H]2C1 | 43* | nt | -21 | -24 | -1
O=S(=O)(c1ccc(Cl)cc1)n1c(Cc2ccccc2)nc2ccccc21 | 2 | 6 | -2 | -11 | 0
CCOC(=O)c1ccc(NC(=S)Nc2cccc(C)n2)cc1 | 48* | -2 | nt | nt | nt
CCNc1nc2c(c(=O)[nH]c(=O)n2C)n1Cc1ccc(F)cc1 | 49* | -5 | -3 | -13 | -1
COc1cc2c(cc1OC)CN(c1ncccc1[N+](=O)[O-])CC2 | 50* | nt | -7 | -6 | 9
COc1ccc(/C=C2/S/C(=N/S(=O)(=O)Cc3ccccc3)NC2=O)cc1OC | 79* | nt | -3 | -55 | -38
c1ccc(Cn2c(-c3ccco3)nc3nc4ccccc4nc32)cc1 | nt | -6 | nt | nt | nt
O=C(Nc1ccccc1F)N1C[C@@H]2N[C@H](C1)C2c1ccc(/C=C/c2ccccc2)cc1 (some centres undefined) | 1 | nt | 18 | 69* | 8
CN(C)CCCNC(=O)C[C@H]1C[C@H](C(=O)N2CCCCC2)[C@@]2(CCc3ccccc3)c3[nH]c4cc(-c5ccco5)ccc4c3CCN2C1=O | 3 | -9 | -5 | 75* | 53*
COCCN(C(=O)COC(=O)Cc1c(C)nc2ccccc2c1C)c1c(N)n(CC(C)C)c(=O)[nH]c1=O | nt | -15 | 2 | -4 | -4
O=C(O)C[C@H]1CC[C@@H]2[C@H](COC[C@@H](O)CN2S(=O)(=O)c2ccc(F)cc2)O1 | 8 | 2 | 3 | 7 | -13
COc1ccccc1S(=O)(=O)N1[C@@H]2CNC[C@H]1C2c1ccc(/C=C/c2ccccc2)cc1 (some centres undefined) | -2 | nt | -14 | 33 | 18
COc1ccc(CN(C)C(=O)COc2cccc(-n3cnnn3)c2)cc1OC | 41* | 0 | -1 | 10 | -2
Cc1c(F)cccc1NC(=O)CCCCCC1NC(=O)NC1C (centres undefined) | -18 | 3 | -2 | -8 | 90*
C[C@@H]1CN([C@H](C)CO)C(=O)Cc2cc(NC(=O)Nc3ccccc3)ccc2O[C@H]1CN(C)S(=O)(=O)c1cn(C)cn1 | 24 | -6 | 0 | 10 | -2
CCN1CCN(c2cc(N3CCN(C(=O)c4ccco4)CC3)c3c4c(onc24)-c2ccccc2C3=O)CC1 | nt | 19 | nt | nt | nt
SMILES | INS-1E GSIS act | RAD54 inh | S100A4 inh HTS | RAD52 anneal inh | AF4-AF9 inh
Cc1[nH]nc(C(F)(F)F)c1N=NN1CCOCC1 | 148* | nt | -2 | -5 | -2
C[C@@H]1CN([C@H](C)CO)C(=O)c2cccc(NS(=O)(=O)c3ccccc3)c2O[C@H]1CN(C)Cc1ccc(C(F)(F)F)cc1 | -20 | -24 | 2 | 15 | 4
Cc1ccc(C(c2cc(Cl)c3cccnc3c2O)N2CCN(C)CC2)cc1 (centres undefined) | nt | 8 | nt | nt | nt
Cc1noc(C)c1NC(=O)Nc1ccc2c(c1)C(=O)N([C@@H](C)CO)C[C@@H](C)[C@H](CN(C)Cc1ccc(C(F)(F)F)cc1)OCCCC[C@@H](C)O2 | 4 | -6 | -2 | 2 | 7
CCCCn1nc(C(=O)NC2CCCCCC2)c2ccccc2c1=O | 2 | 0 | -1 | 2 | -3
CCn1c(O)c(N=NC(=O)CNC(=O)c2ccco2)c2ccccc21 | 9 | nt | 0 | -10 | -1
C[C@@H]1CCCCO[C@@H](CN(C)Cc2ccc(C(=O)O)cc2)[C@H](C)CN([C@H](C)CO)C(=O)c2cc(NC(=O)CCC(F)(F)F)ccc2O1 | 10 | 21 | -7 | -3 | -1
CC1(C)C2CCC1(C)C(OC(=O)C[n+]1ccccc1N)C2 (centres undefined) | 41* | 10 | 3 | -6 | -7
CO[C@H]1CN(C)C(=O)c2ccc(NS(=O)(=O)c3ccc(Cl)cc3)cc2OC[C@H](C)N(C)C[C@@H]1C | 8 | nt | 3 | 11 | -23
CCN1/C(=C\c2ccc3cc(C)ccc3[n+]2CC)Sc2cc(C)c(C)cc21 | -39 | i | -39 | i | 5
C[C@H]1CN([C@@H](C)CO)C(=O)CCCn2cc(nn2)CO[C@@H]1CN(C)C(=O)Nc1ccc(N2CCCCC2)cc1 | -15 | -6 | -25 | -15 | 38*!
CCOC(=O)c1sc2nc(-c3ccco3)c3c(c2c1N)CC(C)(C)OC3 | nt | 0 | nt | nt | nt
O=[N+]([O-])c1cc(S(=O)(=O)N2CCCC2)ccc1N/N=C/c1ccncc1 | 2 | 3 | nt | nt | nt
CC=Cc1ccc2n(c1=O)C[C@@H]1[C@@H](CO)[C@H](C(=O)NC3CCC3)[C@H]2N1Cc1ccccc1 (mixture of isomers) | -22 | 1 | 14 | -16 | 0
COc1ccc(S(=O)(=O)Nc2ccc3c(c2)C(=O)N([C@H](C)CO)C[C@H](C)[C@H](CN(C)Cc2ccc(C(=O)O)cc2)OCCCC[C@H](C)O3)cc1 | 9 | 7 | 2 | -1 | -12
CNC(=S)Nc1cccc2[nH]ncc12 | nt | -9 | nt | nt | nt
COc1ccc(S(=O)(=O)Nc2cccc3c2O[C@@H](CN(C)S(=O)(=O)c2cn(C)cn2)[C@@H](C)CN([C@@H](C)CO)C3=O)cc1 | 11 | -3 | -21 | 2 | 0
CC=Cc1ccc2n(c1=O)C[C@H]1[C@H](CO)[C@@H](C(=O)NCC)[C@@H]2N1C(=O)Nc1cc(F)ccc1F (mixture of isomers) | -7 | 2 | 15 | -4 | -2
N#Cc1ccc(-c2ccc([C@@H]3[C@@H]4CN(S(=O)(=O)c5ccc(-c6ccccc6)cc5)C[C@H]3N4)cc2)cc1 | 6 | nt | -1 | 79* | -2
O=[N+]([O-])c1ccccc1Sc1nccn1Cc1ccccc1 | 54* | 6 | nt | nt | nt
